Data taken from ChEMBL document CHEMBL1155278, “3,4-Diaryl-isoxazoles and -imidazoles as potent dual inhibitors of p38alpha mitogen activated protein kinase and casein kinase 1delta” (J Med Chem, 2009).

Columns and labels:
[1] = target: Ephrin type-A receptor 2 (Homo sapiens) (UniProt P29317); test: Inhibition of EPHA2 assessed as residual activity at 10 uM by Cherenkov counting relative to control in presence of 50 uM ATP
How it was run: (§1)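 Single-point profiling at 10 µM in a panel of 78 protein kinases. Kinase activity is expressed as a percentage relative to control assays without compound.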

[2] = target: Serine/threonine-protein kinase pim-3 (Homo sapiens) (UniProt Q86V86); test: Inhibition of PIM3 assessed as residual activity at 10 uM by Cherenkov counting relative to control in presence of 20 uM ATP
[3] = target: T1, Eukaryotic elongation factor 2 kinase (Homo sapiens) (UniProt O00418); test: Inhibition of EF2K assessed as residual activity at 10 uM by Cherenkov counting relative to control in presence of 5 uM ATP; how it was run: as §1
T1 sequence (whole entry): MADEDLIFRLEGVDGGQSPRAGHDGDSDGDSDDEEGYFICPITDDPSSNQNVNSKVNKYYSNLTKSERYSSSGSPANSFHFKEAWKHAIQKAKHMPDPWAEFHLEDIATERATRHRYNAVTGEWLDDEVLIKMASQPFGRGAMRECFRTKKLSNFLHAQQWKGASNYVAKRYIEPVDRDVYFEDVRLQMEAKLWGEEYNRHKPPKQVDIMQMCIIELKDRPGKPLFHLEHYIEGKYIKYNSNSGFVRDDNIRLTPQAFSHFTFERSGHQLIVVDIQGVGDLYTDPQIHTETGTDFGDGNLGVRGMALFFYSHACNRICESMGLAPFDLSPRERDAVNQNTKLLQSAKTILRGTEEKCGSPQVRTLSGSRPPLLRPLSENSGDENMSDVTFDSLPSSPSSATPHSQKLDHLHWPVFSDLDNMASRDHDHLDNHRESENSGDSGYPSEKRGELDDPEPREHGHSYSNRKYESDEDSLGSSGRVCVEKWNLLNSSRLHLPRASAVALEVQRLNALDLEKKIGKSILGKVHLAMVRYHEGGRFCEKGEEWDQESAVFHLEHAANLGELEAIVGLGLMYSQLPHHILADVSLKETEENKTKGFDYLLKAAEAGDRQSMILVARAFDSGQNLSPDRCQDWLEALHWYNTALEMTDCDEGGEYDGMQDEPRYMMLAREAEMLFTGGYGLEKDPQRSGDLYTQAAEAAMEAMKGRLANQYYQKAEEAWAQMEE

[4] = target: 3-phosphoinositide-dependent protein kinase 1 (Homo sapiens) (UniProt O15530); test: Inhibition of PDK1 assessed as residual activity at 10 uM by Cherenkov counting relative to control in presence of 20 uM ATP
[5] = target: T2, Casein kinase I isoform delta (Homo sapiens, UniProt P48730); test: Inhibition of CK1delta assessed as residual activity at 10 uM by Cherenkov counting relative to control in presence of 20 uM ATP
How it was run: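 CK1δ tested within a 78-protein-kinase panel with compound at 10 µM. Activity is expressed as a percentage of kinase activity relative to control assays run without compound.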

[6] = target: T2, Casein kinase I isoform delta; test: Inhibition of CK1delta at 10 uM by Cherenkov counting in presence of 20 uM ATP
[7] = target: MAP/microtubule affinity-regulating kinase 3 (Homo sapiens) (UniProt P27448); test: Inhibition of MARK3 assessed as residual activity at 10 uM by Cherenkov counting relative to control in presence of 5 uM ATP
[8] = target: Ribosomal protein S6 kinase alpha-1 (Homo sapiens) (UniProt Q15418); test: Inhibition of RSK1 assessed as residual activity at 0.1 uM by Cherenkov counting relative to control
How it was run: (§2)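 Single-concentration screen at 0.1 μM in a 76-kinase panel. ATP for each kinase was set near its Km for ATP. Residual activity is given as a percentage of control assays without compound, mean of n = 3 ± SD.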

[9] = target: Mitogen-activated protein kinase 9 (Homo sapiens) (UniProt P45984); test: Inhibition of JNK2 at 0.1 uM by Cherenkov counting in presence of 20 uM ATP
How it was run: (§3)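 Single-concentration selectivity screen at 0.1 μM against a panel of 76 protein kinases. Each kinase was run at an ATP level approximating its Km for ATP. Output is mean residual activity as % of the control assay without compound, n = 3 ± SD.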

[10] = target: Serine/threonine-protein kinase PLK1 (Homo sapiens) (UniProt P53350); test: Inhibition of PLK1 assessed as residual activity at 0.1 uM by Cherenkov counting relative to control in presence of 5 uM ATP; how it was run: as §2
[11] = target: Ribosomal protein S6 kinase alpha-3 (Homo sapiens) (UniProt P51812); test: Inhibition of RSK2 assessed as residual activity at 0.1 uM by Cherenkov counting relative to control in presence of 50 uM ATP; how it was run: as §2
[12] = target: 3-phosphoinositide-dependent protein kinase 1 (Homo sapiens) (UniProt O15530); test: Inhibition of PDK1 assessed as residual activity at 0.1 uM by Cherenkov counting relative to control in presence of 20 uM ATP
[13] = target: Serine/threonine-protein kinase PAK 6 (Homo sapiens) (UniProt Q9NQU5); test: Inhibition of PAK6 assessed as residual activity at 0.1 uM by Cherenkov counting relative to control in presence of 20 uM ATP; how it was run: as §3
[14] = target: Tyrosine-protein kinase SYK (Homo sapiens) (UniProt P43405); test: Inhibition of SYK assessed as residual activity at 0.1 uM by Cherenkov counting relative to control in presence of 20 uM ATP; how it was run: as §2
[15] = target: Serine/threonine-protein kinase Nek6 (Homo sapiens) (UniProt Q9HC98); test: Inhibition of NEK6 assessed as residual activity at 0.1 uM by Cherenkov counting relative to control in presence of 50 uM ATP; how it was run: as §3
[16] = target: Insulin receptor (Homo sapiens) (UniProt P06213); test: Inhibition of histidine-tagged IR assessed as residual activity at 0.1 uM by Cherenkov counting relative to control in presence of 20 uM ATP; how it was run: as §2
[17] = target: Mitogen-activated protein kinase 9 (Homo sapiens) (UniProt P45984); test: Inhibition of JNK2 assessed as residual activity at 0.1 uM by Cherenkov counting relative to control in presence of 20 uM ATP; how it was run: as §3
[18] = target: Ephrin type-A receptor 2 (Homo sapiens) (UniProt P29317); test: Inhibition of EPHA2 assessed as residual activity at 0.1 uM by Cherenkov counting relative to control in presence of 50 uM ATP
How it was run: (§4)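 Single-concentration screen at 0.1 µM across a panel of 76 protein kinases. Each kinase was run at an ATP concentration approximating its ATP Km. Results are % mean residual activity versus control assays without compound (n = 3 ± SD).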

[19] = target: T1, Eukaryotic elongation factor 2 kinase (Homo sapiens); test: Inhibition of EF2K assessed as residual activity at 0.1 uM by Cherenkov counting relative to control in presence of 5 uM ATP; how it was run: as §4
[20] = target: Homeodomain-interacting protein kinase 2 (Homo sapiens) (UniProt Q9H2X6); test: Inhibition of HIPK2 assessed as residual activity at 0.1 uM by Cherenkov counting relative to control in presence of 5 uM ATP; how it was run: as §4
Chain of Homeodomain-interacting protein kinase 2 (Homo sapiens) (Q9H2X6 whole entry, looked up): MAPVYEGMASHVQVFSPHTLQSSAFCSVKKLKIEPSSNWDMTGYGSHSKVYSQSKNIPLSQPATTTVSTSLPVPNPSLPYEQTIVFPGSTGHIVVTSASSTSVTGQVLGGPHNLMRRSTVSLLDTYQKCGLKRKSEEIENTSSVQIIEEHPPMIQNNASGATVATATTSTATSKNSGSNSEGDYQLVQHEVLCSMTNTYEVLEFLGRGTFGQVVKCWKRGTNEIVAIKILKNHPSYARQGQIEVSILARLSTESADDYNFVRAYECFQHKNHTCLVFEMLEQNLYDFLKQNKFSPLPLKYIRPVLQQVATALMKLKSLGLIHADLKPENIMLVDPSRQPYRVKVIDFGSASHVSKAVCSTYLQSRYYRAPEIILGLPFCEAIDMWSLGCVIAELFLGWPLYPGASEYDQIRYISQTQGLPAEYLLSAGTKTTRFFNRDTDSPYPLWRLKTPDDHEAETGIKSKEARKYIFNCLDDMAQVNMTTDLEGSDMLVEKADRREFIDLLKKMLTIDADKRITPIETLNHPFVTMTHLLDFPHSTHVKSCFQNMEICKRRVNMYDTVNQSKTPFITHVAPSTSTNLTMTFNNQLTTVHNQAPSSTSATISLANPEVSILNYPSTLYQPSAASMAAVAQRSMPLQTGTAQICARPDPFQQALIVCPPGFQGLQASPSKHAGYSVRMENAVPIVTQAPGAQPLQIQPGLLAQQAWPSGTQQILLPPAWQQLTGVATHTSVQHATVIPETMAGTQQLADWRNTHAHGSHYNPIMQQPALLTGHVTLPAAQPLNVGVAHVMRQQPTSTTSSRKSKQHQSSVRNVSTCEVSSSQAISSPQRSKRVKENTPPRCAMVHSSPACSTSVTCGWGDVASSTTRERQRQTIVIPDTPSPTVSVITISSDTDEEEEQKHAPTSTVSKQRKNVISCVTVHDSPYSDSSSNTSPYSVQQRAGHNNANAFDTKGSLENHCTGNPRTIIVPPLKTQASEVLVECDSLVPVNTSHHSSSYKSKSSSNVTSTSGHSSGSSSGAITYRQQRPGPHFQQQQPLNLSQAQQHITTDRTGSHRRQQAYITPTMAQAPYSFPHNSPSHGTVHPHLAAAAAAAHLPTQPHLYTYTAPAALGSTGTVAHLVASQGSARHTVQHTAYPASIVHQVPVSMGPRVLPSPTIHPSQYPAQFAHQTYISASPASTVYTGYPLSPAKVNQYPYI

T2 sequence (P48730 whole entry, looked up, canonical isoform): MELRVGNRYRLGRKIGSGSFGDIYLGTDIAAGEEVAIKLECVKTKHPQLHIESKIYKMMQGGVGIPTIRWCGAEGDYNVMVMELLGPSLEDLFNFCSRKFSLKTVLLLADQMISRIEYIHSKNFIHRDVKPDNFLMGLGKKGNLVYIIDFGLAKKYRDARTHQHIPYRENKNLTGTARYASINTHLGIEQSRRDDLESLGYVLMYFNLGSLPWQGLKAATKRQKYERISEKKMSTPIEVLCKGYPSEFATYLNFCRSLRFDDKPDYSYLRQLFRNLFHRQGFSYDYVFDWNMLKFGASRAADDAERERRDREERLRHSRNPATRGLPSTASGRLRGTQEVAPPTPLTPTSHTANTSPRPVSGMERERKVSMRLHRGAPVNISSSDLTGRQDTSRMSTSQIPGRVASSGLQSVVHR
Chain of 3-phosphoinositide-dependent protein kinase 1 (Homo sapiens) (O15530 whole entry, looked up, canonical isoform): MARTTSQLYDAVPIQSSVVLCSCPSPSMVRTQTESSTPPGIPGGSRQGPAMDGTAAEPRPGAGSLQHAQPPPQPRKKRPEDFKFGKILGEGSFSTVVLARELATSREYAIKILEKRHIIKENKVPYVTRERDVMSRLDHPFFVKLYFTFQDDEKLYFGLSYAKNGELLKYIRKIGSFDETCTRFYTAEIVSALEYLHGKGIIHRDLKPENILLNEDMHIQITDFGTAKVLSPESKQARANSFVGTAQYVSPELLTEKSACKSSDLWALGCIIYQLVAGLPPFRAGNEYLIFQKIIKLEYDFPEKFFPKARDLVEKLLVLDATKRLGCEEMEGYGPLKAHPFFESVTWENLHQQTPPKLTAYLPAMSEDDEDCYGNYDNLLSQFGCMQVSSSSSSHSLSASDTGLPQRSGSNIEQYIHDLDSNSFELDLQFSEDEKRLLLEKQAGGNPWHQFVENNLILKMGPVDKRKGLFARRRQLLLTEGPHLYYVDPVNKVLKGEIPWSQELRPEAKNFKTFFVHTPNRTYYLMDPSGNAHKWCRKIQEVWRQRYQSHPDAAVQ
Chain of Ephrin type-A receptor 2 (Homo sapiens) (P29317 whole entry): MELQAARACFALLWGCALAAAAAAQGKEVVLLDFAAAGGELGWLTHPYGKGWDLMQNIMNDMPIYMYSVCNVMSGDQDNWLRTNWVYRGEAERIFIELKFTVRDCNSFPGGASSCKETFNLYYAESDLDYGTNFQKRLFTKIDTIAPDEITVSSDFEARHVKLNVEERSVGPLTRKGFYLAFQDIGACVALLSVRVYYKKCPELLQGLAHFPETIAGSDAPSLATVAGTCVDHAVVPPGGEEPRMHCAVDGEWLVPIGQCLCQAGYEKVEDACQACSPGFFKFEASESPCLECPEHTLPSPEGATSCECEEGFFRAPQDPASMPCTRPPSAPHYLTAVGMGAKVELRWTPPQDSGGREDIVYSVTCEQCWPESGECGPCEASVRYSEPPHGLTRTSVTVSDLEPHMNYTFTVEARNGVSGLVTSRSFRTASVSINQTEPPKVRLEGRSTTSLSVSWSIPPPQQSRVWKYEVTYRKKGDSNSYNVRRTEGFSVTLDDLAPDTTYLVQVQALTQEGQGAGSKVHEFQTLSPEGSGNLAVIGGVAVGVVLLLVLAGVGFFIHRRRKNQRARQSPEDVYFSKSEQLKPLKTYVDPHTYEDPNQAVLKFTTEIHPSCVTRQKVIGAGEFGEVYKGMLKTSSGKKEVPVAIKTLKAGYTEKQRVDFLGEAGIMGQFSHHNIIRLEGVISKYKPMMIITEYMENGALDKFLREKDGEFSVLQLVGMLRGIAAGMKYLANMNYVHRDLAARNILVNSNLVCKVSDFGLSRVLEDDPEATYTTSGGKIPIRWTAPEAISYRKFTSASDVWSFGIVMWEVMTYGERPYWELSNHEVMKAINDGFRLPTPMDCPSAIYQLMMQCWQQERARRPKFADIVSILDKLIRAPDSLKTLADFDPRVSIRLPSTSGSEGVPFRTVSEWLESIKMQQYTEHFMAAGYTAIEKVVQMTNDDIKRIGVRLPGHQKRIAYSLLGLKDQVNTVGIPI
Chain of Mitogen-activated protein kinase 9 (Homo sapiens) (P45984 whole entry, looked up): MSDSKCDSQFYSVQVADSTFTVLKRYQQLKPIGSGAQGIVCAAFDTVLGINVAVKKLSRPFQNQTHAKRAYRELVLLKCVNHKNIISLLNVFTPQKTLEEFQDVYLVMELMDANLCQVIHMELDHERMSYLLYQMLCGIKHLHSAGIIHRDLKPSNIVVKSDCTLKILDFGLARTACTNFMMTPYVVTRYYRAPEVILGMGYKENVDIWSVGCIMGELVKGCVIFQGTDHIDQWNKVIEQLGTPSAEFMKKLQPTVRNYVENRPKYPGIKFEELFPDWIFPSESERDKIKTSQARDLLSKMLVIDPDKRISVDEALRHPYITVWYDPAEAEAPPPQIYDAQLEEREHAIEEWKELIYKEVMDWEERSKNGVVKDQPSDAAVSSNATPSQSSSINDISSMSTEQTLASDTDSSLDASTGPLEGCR
Chain of Serine/threonine-protein kinase PAK 6 (Homo sapiens) (Q9NQU5 whole entry, looked up): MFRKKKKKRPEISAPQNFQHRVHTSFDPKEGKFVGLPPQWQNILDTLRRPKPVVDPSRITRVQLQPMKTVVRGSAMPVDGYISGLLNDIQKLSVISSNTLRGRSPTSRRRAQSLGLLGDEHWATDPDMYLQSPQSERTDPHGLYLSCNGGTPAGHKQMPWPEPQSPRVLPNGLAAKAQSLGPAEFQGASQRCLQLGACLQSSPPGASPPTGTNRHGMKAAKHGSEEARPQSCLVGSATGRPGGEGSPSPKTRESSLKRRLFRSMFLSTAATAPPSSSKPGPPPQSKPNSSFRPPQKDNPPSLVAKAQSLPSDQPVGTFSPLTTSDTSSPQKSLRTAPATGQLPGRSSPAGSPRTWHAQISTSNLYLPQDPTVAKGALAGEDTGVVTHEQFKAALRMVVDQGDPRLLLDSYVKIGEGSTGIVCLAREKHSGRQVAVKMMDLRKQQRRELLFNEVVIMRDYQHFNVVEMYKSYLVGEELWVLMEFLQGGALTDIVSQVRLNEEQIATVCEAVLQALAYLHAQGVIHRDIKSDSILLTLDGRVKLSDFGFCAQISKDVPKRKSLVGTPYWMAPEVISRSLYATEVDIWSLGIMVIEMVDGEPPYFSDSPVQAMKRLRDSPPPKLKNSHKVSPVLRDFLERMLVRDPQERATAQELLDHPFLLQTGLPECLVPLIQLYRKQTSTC
Chain of Serine/threonine-protein kinase Nek6 (Homo sapiens) (Q9HC98 whole entry): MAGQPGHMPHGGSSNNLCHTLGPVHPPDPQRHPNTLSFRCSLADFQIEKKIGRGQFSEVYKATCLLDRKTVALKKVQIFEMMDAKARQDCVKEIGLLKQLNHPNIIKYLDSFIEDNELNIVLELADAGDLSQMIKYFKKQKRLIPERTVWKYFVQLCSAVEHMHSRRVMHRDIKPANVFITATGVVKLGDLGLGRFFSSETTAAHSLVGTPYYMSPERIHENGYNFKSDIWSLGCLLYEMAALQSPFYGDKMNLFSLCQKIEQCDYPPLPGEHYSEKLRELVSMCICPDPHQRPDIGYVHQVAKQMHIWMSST

Activity [1] [%]	Activity [2] [%]	Activity [3] [%]	Activity [4] [%]	Activity [5] [%]	inhibition [6] [%]	Activity [7] [%]	Activity [8] [%]	inhibition [9] [%]	Activity [10] [%]	Activity [11] [%]	Activity [12] [%]	Activity [13] [%]	Activity [14] [%]	Activity [15] [%]	Activity [16] [%]	Activity [17] [%]	Activity [18] [%]	Activity [19] [%]	Activity [20] [%]	Structure (SMILES)
79	81	107	82	6	90	95	–	–	–	–	–	–	–	–	–	–	–	–	–	CC(C)c1onc(-c2ccc(F)cc2)c1-c1ccncc1
81	78	107	85	55	40	92	–	–	–	–	–	–	–	–	–	–	–	–	–	CC(C)c1noc(-c2ccc(F)cc2)c1-c1ccncc1
–	–	–	–	–	–	–	78	69	97	86	74	76	86	90	94	31	97	100	94	COc1ccc(/C=C/C(=O)Nc2cc(-c3[nH]c(SC)nc3-c3ccc(F)cc3)ccn2)c(OC)c1
–	–	–	–	–	–	–	80	88	110	94	94	84	86	111	94	12	95	102	104	COc1ccc(/C=C/C(=O)Nc2cc(-c3[nH]c([S+](C)[O-])nc3-c3ccc(F)cc3)ccn2)c(OC)c1 (stereo not given)
